Source: ChEMBL document CHEMBL2424622, “Development of amino-pyrimidine inhibitors of c-Jun N-terminal kinase (JNK): kinase profiling guided optimization of a 1,2,3-benzotriazole lead” (Bioorg Med Chem Lett, 2013)

Tests used:
[1] = target: Mitogen-activated protein kinase 7 (Homo sapiens, UniProt Q13164); experiment: Competitive binding affinity to ERK5 (unknown origin) at 10 uM in presence of ATP relative to control
[2] = test system: eIF-2-alpha kinase GCN2 (Homo sapiens), Q9P2K8 [S808G]; experiment: Competitive binding affinity to GCN2 kinase domain 2 S808G mutant (unknown origin) at 10 uM in presence of ATP relative to control
Summary of the method: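 In vitro ATP-site competition binding format, run as one member of a diverse 128-kinase profiling panel. Each compound was tested at a single concentration across the whole panel.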

[3] = target: T1, Discoidin domain-containing receptor 2 (Homo sapiens) (UniProt Q16832); experiment: Competitive binding affinity to DDR2 (unknown origin) at 10 uM in presence of ATP relative to control
T1 sequence (whole entry): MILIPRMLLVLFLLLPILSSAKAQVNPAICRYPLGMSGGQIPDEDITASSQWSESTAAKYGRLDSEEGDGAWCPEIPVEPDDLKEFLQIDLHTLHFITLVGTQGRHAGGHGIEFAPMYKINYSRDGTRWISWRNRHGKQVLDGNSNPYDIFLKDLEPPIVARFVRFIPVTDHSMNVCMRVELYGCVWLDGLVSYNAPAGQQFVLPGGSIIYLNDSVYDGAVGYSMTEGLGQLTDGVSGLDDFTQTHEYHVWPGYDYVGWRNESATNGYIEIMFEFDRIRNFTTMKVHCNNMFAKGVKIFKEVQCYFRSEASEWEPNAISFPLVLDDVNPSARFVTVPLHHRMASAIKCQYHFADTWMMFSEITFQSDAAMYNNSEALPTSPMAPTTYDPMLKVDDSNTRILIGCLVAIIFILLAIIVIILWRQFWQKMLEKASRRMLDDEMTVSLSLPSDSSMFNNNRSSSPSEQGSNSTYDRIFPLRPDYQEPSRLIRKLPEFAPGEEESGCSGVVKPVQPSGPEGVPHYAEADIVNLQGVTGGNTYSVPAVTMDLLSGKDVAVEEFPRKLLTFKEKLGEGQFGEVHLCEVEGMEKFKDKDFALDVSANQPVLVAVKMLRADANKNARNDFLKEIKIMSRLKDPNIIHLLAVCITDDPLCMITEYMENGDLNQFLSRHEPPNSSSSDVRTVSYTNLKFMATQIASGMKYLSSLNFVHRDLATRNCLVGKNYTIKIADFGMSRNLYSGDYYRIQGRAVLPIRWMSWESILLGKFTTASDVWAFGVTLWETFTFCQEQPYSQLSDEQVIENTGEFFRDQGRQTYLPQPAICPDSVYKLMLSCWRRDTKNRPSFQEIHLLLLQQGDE

[4] = test system: T2, Receptor-type tyrosine-protein kinase FLT3 (Homo sapiens), P36888 [N841I]; experiment: Competitive binding affinity to FLT3 N841I mutant (unknown origin) at 10 uM in presence of ATP relative to control
T2 sequence (whole entry): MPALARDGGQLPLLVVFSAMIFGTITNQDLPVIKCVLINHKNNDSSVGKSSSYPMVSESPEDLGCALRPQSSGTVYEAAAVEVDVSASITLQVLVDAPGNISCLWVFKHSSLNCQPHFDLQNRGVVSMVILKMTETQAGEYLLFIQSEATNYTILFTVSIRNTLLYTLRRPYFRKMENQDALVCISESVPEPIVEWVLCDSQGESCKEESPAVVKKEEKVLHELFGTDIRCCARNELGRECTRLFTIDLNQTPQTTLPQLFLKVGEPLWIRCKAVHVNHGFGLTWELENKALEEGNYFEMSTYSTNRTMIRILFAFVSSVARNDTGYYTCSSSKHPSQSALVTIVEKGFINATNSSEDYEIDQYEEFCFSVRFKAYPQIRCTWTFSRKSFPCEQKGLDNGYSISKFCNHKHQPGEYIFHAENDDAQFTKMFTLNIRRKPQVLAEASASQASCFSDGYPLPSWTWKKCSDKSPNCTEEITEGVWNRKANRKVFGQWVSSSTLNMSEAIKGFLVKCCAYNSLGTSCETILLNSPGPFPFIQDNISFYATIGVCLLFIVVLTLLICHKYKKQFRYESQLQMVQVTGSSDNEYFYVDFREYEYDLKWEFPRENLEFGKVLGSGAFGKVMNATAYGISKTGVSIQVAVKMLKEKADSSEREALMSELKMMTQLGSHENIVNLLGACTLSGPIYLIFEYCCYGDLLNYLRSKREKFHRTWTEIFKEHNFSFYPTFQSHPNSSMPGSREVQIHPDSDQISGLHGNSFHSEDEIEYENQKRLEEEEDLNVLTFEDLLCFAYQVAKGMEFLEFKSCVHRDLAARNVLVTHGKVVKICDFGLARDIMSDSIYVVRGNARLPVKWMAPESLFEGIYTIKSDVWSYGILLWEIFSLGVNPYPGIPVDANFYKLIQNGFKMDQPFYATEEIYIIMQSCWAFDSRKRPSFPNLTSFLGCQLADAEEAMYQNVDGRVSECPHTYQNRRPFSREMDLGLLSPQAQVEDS

[5] = target: Myosin-IIIa (Homo sapiens) (UniProt Q8NEV4); experiment: Competitive binding affinity to MYO3A (unknown origin) at 10 uM in presence of ATP relative to control
[6] = target: Serine/threonine-protein kinase N1 (Homo sapiens) (UniProt Q16512); experiment: Competitive binding affinity to PKN1 (unknown origin) at 10 uM in presence of ATP relative to control
[7] = target: Ribosomal protein S6 kinase alpha-5 (Homo sapiens) (UniProt O75582); experiment: Competitive binding affinity to RPS6KA5 kinase domain 2 (unknown origin) at 10 uM in presence of ATP relative to control
[8] = target: T3, Serine/threonine-protein kinase RIO1 (Homo sapiens) (UniProt Q9BRS2); experiment: Competitive binding affinity to RIOK1 (unknown origin) at 10 uM in presence of ATP relative to control
T3 sequence (whole entry): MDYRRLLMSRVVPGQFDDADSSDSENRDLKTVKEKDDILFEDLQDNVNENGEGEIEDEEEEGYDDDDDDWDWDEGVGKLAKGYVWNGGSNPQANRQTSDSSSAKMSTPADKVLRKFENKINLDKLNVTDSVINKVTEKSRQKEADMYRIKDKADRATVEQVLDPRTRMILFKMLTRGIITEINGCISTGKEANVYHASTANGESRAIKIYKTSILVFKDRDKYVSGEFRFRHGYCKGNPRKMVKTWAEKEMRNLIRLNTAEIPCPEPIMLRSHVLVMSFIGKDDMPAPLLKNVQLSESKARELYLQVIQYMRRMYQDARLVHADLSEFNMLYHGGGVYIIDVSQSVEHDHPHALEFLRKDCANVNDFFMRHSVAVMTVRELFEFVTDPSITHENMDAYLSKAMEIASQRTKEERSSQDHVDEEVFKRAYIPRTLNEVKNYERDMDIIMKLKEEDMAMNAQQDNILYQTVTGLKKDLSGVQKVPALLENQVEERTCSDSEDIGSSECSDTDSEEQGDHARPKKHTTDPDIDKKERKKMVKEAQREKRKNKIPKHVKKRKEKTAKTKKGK

Sequence of Myosin-IIIa (Homo sapiens) (Q8NEV4 whole entry): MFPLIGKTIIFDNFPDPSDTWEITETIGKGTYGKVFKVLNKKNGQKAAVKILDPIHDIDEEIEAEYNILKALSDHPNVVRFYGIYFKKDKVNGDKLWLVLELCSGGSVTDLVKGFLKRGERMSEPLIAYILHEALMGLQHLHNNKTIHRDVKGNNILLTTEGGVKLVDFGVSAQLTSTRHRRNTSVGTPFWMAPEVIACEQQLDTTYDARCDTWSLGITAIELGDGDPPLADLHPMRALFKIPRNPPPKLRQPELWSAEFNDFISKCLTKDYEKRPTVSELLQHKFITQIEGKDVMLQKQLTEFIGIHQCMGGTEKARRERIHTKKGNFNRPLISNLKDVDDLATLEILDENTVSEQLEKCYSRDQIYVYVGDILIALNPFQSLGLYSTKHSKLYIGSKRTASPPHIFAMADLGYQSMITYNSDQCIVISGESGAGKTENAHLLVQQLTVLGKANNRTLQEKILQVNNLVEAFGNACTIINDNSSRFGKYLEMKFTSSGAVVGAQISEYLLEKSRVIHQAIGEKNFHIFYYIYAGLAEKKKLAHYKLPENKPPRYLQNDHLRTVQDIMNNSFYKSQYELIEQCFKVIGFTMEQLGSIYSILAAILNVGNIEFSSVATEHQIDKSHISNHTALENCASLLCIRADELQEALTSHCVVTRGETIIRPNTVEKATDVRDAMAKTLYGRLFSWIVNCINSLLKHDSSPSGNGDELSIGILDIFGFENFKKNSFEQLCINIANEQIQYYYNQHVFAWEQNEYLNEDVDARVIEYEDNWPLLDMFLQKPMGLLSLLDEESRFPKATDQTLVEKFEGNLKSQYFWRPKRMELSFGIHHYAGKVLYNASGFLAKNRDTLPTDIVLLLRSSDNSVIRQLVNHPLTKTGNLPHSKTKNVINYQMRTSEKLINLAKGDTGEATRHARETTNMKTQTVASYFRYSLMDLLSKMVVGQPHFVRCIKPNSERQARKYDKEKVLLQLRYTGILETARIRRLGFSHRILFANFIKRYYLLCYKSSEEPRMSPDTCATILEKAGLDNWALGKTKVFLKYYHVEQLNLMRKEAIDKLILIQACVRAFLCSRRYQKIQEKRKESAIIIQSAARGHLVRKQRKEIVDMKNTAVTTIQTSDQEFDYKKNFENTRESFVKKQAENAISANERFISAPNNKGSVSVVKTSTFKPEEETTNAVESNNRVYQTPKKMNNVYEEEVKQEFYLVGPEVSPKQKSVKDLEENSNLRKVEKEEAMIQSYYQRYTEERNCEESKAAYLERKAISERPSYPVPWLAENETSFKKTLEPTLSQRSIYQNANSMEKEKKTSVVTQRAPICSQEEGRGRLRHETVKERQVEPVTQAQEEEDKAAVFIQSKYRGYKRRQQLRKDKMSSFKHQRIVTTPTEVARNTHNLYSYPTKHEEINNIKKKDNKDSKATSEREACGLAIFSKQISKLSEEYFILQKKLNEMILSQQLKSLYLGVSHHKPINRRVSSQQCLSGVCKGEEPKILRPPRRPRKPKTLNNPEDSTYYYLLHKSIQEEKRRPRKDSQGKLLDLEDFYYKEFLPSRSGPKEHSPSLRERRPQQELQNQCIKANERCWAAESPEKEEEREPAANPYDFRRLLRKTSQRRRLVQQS
Sequence of eIF-2-alpha kinase GCN2 (Homo sapiens), Q9P2K8 [S808G] (Q9P2K8 whole entry S808G, the tested form may be a part): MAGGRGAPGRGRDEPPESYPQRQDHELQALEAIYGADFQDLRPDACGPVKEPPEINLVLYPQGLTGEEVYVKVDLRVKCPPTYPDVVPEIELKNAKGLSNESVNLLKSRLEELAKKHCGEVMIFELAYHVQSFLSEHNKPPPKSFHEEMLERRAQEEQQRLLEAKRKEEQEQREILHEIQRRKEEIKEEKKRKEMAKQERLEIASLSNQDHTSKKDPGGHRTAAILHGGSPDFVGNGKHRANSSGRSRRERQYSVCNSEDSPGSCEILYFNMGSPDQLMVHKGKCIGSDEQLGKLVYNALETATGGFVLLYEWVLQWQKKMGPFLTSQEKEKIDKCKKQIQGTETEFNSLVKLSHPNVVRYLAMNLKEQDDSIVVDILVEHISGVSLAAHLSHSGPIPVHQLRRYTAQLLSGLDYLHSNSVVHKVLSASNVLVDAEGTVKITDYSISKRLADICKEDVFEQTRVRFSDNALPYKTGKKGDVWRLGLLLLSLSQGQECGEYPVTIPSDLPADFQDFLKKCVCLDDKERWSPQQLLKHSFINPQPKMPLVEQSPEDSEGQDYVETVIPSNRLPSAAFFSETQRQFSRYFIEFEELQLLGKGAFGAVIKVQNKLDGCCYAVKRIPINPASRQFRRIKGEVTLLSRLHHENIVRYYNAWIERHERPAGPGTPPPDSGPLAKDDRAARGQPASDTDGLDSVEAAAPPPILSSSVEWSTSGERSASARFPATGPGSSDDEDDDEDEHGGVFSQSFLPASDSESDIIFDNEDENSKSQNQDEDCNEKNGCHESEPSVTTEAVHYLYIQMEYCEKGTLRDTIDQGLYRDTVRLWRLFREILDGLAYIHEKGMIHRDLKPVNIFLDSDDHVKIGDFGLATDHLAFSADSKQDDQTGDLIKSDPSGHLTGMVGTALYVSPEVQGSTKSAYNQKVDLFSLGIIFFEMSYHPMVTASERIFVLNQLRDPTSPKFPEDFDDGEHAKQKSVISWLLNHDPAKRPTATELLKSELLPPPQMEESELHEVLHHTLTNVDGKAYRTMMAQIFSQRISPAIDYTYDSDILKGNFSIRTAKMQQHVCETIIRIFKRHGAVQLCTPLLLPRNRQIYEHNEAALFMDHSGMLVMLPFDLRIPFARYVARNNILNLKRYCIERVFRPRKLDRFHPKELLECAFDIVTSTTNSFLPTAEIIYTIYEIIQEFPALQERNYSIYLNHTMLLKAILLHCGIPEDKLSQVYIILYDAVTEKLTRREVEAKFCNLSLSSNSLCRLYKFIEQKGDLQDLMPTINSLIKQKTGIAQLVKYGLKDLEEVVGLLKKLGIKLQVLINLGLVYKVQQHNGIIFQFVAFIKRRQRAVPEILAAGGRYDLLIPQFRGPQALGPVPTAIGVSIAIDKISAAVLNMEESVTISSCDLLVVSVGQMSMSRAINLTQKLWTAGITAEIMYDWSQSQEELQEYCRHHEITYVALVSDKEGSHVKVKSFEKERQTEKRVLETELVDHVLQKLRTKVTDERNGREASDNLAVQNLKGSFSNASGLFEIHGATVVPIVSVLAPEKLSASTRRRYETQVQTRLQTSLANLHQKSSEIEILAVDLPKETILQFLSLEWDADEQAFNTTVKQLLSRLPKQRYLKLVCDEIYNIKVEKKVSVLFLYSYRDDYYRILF
Sequence of Ribosomal protein S6 kinase alpha-5 (Homo sapiens) (O75582 whole entry, looked up, the tested form may be a part): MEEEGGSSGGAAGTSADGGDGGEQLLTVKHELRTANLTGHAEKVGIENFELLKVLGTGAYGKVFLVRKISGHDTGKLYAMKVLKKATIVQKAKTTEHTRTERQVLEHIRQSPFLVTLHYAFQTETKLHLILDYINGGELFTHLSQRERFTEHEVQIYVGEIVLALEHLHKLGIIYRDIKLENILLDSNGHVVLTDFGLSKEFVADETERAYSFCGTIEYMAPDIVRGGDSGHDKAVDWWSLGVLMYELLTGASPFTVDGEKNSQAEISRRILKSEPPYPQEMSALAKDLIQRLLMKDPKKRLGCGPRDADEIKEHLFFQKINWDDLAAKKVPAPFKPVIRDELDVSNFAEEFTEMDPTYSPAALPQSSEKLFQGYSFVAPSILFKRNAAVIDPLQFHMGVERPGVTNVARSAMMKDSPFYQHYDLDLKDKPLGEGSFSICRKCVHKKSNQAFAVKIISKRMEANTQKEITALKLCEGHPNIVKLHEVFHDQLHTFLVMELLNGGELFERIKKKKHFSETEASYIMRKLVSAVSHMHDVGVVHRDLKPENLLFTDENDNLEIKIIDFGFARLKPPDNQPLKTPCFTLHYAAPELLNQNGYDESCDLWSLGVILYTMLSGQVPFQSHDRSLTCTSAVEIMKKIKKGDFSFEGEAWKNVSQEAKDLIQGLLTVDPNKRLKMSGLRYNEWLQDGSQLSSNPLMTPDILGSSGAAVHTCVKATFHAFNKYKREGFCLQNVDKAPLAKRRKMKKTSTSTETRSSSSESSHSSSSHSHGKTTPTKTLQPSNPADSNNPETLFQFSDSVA
Sequence of Serine/threonine-protein kinase N1 (Homo sapiens) (Q16512 2-942 limits assumed): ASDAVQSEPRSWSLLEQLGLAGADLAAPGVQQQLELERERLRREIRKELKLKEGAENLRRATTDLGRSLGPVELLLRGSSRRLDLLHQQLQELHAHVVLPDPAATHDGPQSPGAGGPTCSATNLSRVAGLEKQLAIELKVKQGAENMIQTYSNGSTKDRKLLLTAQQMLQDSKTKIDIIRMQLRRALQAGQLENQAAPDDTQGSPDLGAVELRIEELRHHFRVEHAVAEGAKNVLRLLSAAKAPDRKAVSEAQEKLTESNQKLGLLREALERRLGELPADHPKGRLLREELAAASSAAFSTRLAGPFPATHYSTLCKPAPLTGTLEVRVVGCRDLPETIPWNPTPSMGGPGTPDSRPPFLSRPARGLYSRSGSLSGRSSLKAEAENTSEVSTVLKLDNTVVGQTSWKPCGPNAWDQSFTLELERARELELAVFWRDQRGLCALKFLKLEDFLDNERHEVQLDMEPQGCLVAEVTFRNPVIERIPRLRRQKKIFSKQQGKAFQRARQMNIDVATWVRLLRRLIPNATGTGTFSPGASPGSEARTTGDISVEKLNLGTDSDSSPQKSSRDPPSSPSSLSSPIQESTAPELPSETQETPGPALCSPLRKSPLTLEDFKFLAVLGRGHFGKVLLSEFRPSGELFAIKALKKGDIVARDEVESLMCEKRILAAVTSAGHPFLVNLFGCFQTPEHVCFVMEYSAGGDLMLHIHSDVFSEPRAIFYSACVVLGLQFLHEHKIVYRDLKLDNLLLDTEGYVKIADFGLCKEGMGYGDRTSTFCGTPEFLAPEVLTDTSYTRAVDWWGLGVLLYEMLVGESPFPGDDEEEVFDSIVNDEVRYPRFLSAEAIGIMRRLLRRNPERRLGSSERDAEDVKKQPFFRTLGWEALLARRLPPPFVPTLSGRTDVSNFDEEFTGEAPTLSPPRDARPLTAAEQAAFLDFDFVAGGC

CS(=O)(=O)CCCOc1cccc2c1ccn2-c1ccnc(N[C@H]2CC[C@H](C(=O)N3CCC(O)CC3)CC2)n1
inhibition [1]: > 85% | inhibition [2]: > 85%

O[C@H]1CC[C@H](Nc2nccc(-n3ccc4ccccc43)n2)CC1
inhibition [3]: < 50% | inhibition [4]: < 50% | inhibition [5]: < 50% | inhibition [1]: < 50% | inhibition [2]: 83% | inhibition [6]: < 50% | inhibition [7]: < 50% | inhibition [8]: < 50%

O[C@H]1CC[C@H](Nc2nccc(-n3nnc4ccccc43)n2)CC1
inhibition [3]: < 50% | inhibition [4]: 98% | inhibition [5]: < 50% | inhibition [1]: 100% | inhibition [2]: 99% | inhibition [6]: < 50% | inhibition [7]: 85% | inhibition [8]: < 50%

O[C@H]1CC[C@H](Nc2nccc(-n3ncc4ccccc43)n2)CC1
inhibition [3]: < 50% | inhibition [4]: 97% | inhibition [5]: < 50% | inhibition [1]: 79% | inhibition [2]: 100% | inhibition [6]: < 50% | inhibition [7]: 66% | inhibition [8]: < 50%

O[C@H]1CC[C@H](Nc2nccc(-c3n[nH]c4ccccc34)n2)CC1
inhibition [4]: 100% | inhibition [2]: 100%
